In ChEMBL document CHEMBL3865824, “New (E)-1-alkyl-1H-benzo[d]imidazol-2-yl)methylene)indolin-2-ones: Synthesis, in vitro cytotoxicity evaluation and apoptosis inducing studies” (Eur J Med Chem, 2016):
pIC50: −log10 of the molar value. The source made the active and inactive calls. The rule behind the calls is not given here.

How the values were obtained:
[1] = Cytotoxicity against […] cells assessed as growth inhibition at 50 uM after 48 hrs by MTT assay relative to control; format: functional; settings: Mus musculus, 4T1, 48 h; read-out: GI
Summary of the method: (§1)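 Cells grown in DMEM or MEM with 10% FBS at 37 °C, 5% CO2. Seeded at 1×10^4 cells/well, incubated 48 h, then exposed to compound for 48 h with vehicle control. MTT (5 mg/mL stock) added for 4 h; formazan dissolved in DMSO, absorbance read at 570 nm. Preliminary screen at 50 µM. Compounds giving >50% inhibition were tested for dose-response curves; IC50 derived by linear regression of % inhibition versus concentration. Mean of three independent experiments in triplicate.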

MDA-MB-231 [2] = experiment: Induction of apoptosis in human MDA-MB-231 cells assessed as reduction in viable cells at 1 to 4 uM after 24 hrs by phase contrast microscopic analysis; format: functional, cell-based
Summary of the method: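 MDA-MB-231 cells were exposed for 24 h to 1, 2 and 4 μM beside a control. Morphology (shrinkage, deformation, number of viable cells) was examined and photographed by phase contrast microscopy.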

[3] = Cell cycle arrest in human MDA-MB-231 cells assessed as accumulation at G2/M phase at 1 uM after 24 hrs by propidium iodide staining based FACS analysis (reference value: 26 %); format: functional
Summary of the method: (§2)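 MDA-MB-231 at 1×10^6 cells/well treated with 1, 2 or 4 µM for 24 h, with a DMSO control. Cells harvested by trypsin, washed with PBS and fixed in 70% ethanol for 30 min at 4 °C. Stained 15 min at room temperature in the dark with PI buffer containing Triton X and DNase-free RNase A. Analysed by flow cytometry; G0/G1, S and G2/M fractions quantified.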

MDA-MB-231 [4] = experiment: Antimigratory activity against human MDA-MB-231 cells assessed inhibition of cell migration towards wound area at 2 to 4 uM up to 24 hrs by phase contrast microscopic analysis; format: functional, cell-based
Summary of the method: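 MDA-MB-231 seeded at 5×10^5 cells/well and grown 24 h to a confluent monolayer. Monolayer scratched with a 200 µL pipette tip and washed twice with PBS to remove non-adherent cells. Medium with compound at 1, 2 or 4 µM added. Wound closure photographed by phase contrast microscopy at 0 and 24 h after treatment.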

[5] = Cytotoxicity against human A549 cells assessed as growth inhibition at 50 uM after 48 hrs by MTT assay relative to control; format: functional; settings: A549, 48 h, read-out: GI; summary of the method: as §1
MDA-MB-231 [6] = experiment: Induction of apoptosis in human MDA-MB-231 cells assessed as late apoptotic cells at 2 uM after 24 hrs by Annexin V-FITC/propidium iodide-staining based FACS analysis (reference value: 3.6 %); format: functional
MDA-MB-231 [7] = experiment: Induction of apoptosis in human MDA-MB-231 cells assessed as decrease in Bcl2 expression after 24 hrs by Western blot analysis; format: functional, cell-based
Summary of the method: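 MDA-MB-231 treated at 1, 2 or 4 µM for 24 h. Whole-cell extracts prepared in RIPA buffer. Blots probed with rabbit anti-caspase-3, anti-Bcl2 and anti-β-actin (1:1000) and anti-Bax (1:500), then HRP secondaries and ECL detection. Membranes stripped and reprobed. Bands quantified by densitometry as fold change versus control. Mean ± SEM, n=3.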

MDA-MB-231 [8] = experiment: Induction of apoptosis in human MDA-MB-231 cells assessed as destructive fragmentation of chromatin at 4 uM after 24 hrs by AO/EB-dual staining based fluorescent microscopic analysis; format: functional, cell-based
Summary of the method: (§3)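 MDA-MB-231 plated at 1×10^6 cells/mL and treated at 1, 2 or 4 µM, with a DMSO control. Incubation time is given as 48 h in the methods and 24 h in the figure legend. AO and EB added at 10 µg/mL each. Cells viewed within 10 min by fluorescence microscopy (excitation 488 nm, emission 550 nm) at 200×.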

[9] = Cytotoxicity against human A549 cells assessed as reduction in cell viability after 48 hrs by MTT assay; format: functional, cell-based; settings: A549, 48 h; summary of the method: as §1
MDA-MB-231 [10] = experiment: Induction of apoptosis in human MDA-MB-231 cells assessed as loss of mitochondrial membrane potential after 24 hrs by rhodamine-123 -based spectrofluorometric analysis; format: functional, cell-based
Summary of the method: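 MDA-MB-231 seeded at 5×10^5 cells/mL and allowed to adhere overnight, then treated at 1, 2 or 4 µM for 24 h. Cells collected by trypsin, washed, and stained with rhodamine-123 (10 µg/mL) in PBS for 30 min at room temperature. Cells washed twice and fluorescence read at excitation 480 nm, emission 530 nm. Mean ± SD of three independent experiments in triplicate.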

[11] = Cytotoxicity against human DU145 cells assessed as reduction in cell viability after 48 hrs by MTT assay; format: functional, cell-based; settings: DU-145, 48 h; summary of the method: as §1
[12] = Cell cycle arrest in human MDA-MB-231 cells assessed as accumulation at G0/G1 phase at 1 uM after 24 hrs by propidium iodide staining based FACS analysis (reference value: 50.4 %); format: functional; summary of the method: as §2
[13] = Cytotoxicity against human BT549 cells assessed as growth inhibition at 50 uM after 48 hrs by MTT assay relative to control; format: functional; settings: BT-549, 48 h, read-out: GI; summary of the method: as §1
MDA-MB-231 [14] = experiment: Induction of apoptosis in human MDA-MB-231 cells assessed as early apoptotic cells after 24 hrs by Annexin V-FITC/propidium iodide-staining based FACS analysis; format: functional, cell-based
MDA-MB-231 [15] = experiment: Induction of apoptosis in human MDA-MB-231 cells assessed as formation of horse-shoe shaped nuclei at 2 uM after 24 hrs by AO/EB-dual staining based fluorescent microscopic analysis; format: functional, cell-based; summary of the method: as §3
[16] = Cytotoxicity against human PC3 cells assessed as growth inhibition at 50 uM after 48 hrs by MTT assay relative to control; format: functional; settings: PC-3, 48 h, read-out: GI; summary of the method: as §1
MDA-MB-231 [17] = experiment: Induction of apoptosis in human MDA-MB-231 cells assessed as cell shrinkage at 1 to 4 uM after 24 hrs by phase contrast microscopic analysis; format: functional, cell-based
Summary of the method: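 MDA-MB-231 treated at 1, 2 or 4 µM for 24 h. Morphology examined and photographed by phase contrast microscopy against untreated control cells.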

MDA-MB-231 [18] = experiment: Induction of apoptosis in human MDA-MB-231 cells assessed as late apoptotic cells after 24 hrs by Annexin V-FITC/propidium iodide-staining based FACS analysis; format: functional, cell-based
[19] = Cell cycle arrest in human MDA-MB-231 cells assessed as accumulation at G2/M phase at 4 uM after 24 hrs by propidium iodide staining based FACS analysis (reference value: 26 %); format: functional; summary of the method: as §2
MDA-MB-231 [20] = experiment: Induction of apoptosis in human MDA-MB-231 cells assessed as viable cells at 2 uM after 24 hrs by Annexin V-FITC/propidium iodide-staining based FACS analysis (reference value: 89.5 %); format: functional; settings: MDA-MB-231, 24 h, read-out: Activity
[21] = Selectivity ratio of IC50 for human MCF10A cells to IC50 for human DU145 cells; format: ADME, cell-based, MCF-10A; settings: MCF10A cells versus DU145 cells, read-out: Ratio IC50
MDA-MB-231 [22] = experiment: Induction of apoptosis in human MDA-MB-231 cells assessed as early apoptotic cells at 1 uM after 24 hrs by Annexin V-FITC/propidium iodide-staining based FACS analysis (reference value: 4.1 %); format: functional
[23] = Cytotoxicity against HGC cells assessed as reduction in cell viability after 48 hrs by MTT assay; format: functional, cell-based; settings: Homo sapiens; summary of the method: as §1

For `CC(C)n1c(/C=C2/C(=O)Nc3ccc(Br)cc32)nc2ccccc21`, the inhibition of growth at 50 µM [1] was over 50%, the Activity (MDA-MB-231 [2]) was “Active” and the Activity [3] was 21.8%. The inhibition (MDA-MB-231 [4]) was “Active”, the inhibition of growth at 50 µM [5] was over 50% and the Activity (MDA-MB-231 [6]) was 4.4%. The Activity (MDA-MB-231 [7]) was “Dose-dependent effect”, the Activity (MDA-MB-231 [8]) was “Active” and the pIC50 [9] was 5.06. For the same compound, the Activity (MDA-MB-231 [10]) was “Dose-dependent effect”, the pIC50 [11] was 5.12 and the Activity [12] was 57.2%. For the same compound, the inhibition of growth at 50 µM [13] was over 50%, the Activity (MDA-MB-231 [14]) was “Dose-dependent effect” and the Activity (MDA-MB-231 [15]) was “Active”. The inhibition of growth at 50 µM [16] was over 50%, the Activity (MDA-MB-231 [17]) was “Active” and the Activity (MDA-MB-231 [18]) was “Dose-dependent effect”. For the same compound, the Activity [19] was 14.8%, the viability at 2 µM (MDA-MB-231 [20]) was 73.6% and the selectivity ratio [21] was 8. It also gave an Activity (MDA-MB-231 [22]) of 8.6% and a pIC50 [23] of 4.91.
